Results reported in article PMC7007868 (Molecular cancer therapeutics, 2019).
Read-outs that look alike come from different tables or passages of the source.

Key:
[1] = tested on: refractory pediatric sarcomas; conditions: prolonged infusion; cited from earlier work
[2] = tested on: MPNST xenograft; conditions: single agent, twice-daily dosed; cited from earlier work
[3] = tested on: FGAR amidotransferase; conditions: cited from earlier work
[4] = tested on: human MPNST cells (sNF96.2); test: Alamar blue viability dose response; assay type: cell-based; conditions: SNF96.2, 72 h, read-out: IC50 growth inhibition
Summary of the method: (§1)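 Human MPNST cells and immortalized Schwann cells were grown at 37°C in humidified 5% CO2 and exposed to test compound for 72 h. Viability was read by alamar blue fluorescence at 590 nm and expressed as percent viable relative to untreated controls. Data are given ± S.D.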

[5] = tested on: MPNST cells sNF02.2; test: Alamar blue viability dose response; assay type: cell-based, human; conditions: read-out: IC50 growth inhibition
[6] = tested on: immortalized Schwann cells (ipn02.32λ); test: Alamar blue viability dose response; assay type: cell-based, human; conditions: 72 hours drug treatment
Summary of the method: as §1

[7] = Parallel artificial membrane permeation assay; assay type: in vitro ADME; conditions: PAMPA
[8] = doses over 0.6 mg/kg daily, by treatment days 6–7; cited from earlier work
[9] = tested on: murine flank MPNST; test: Efficacy in murine flank MPNST model; assay type: in vivo, mouse; conditions: 1.2 mg/kg p.o. × 5 days, 0.5 mg/kg × 9 days; vehicle 1695 mm^3; p≤0.05
[10] = tested on: glutamine incorporation in murine flank MPNST; test: In vivo stable isotope flux analysis; parameters: species or system mouse; conditions: 1.2 mg/kg/dose p.o. for five days; m+1, m+2 (IMP, AMP), m+3 (GMP)
Summary of the method: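 B6 flank MPNST mice received vehicle or test compound at 1.2 mg/kg/dose p.o. for five days. On harvest day they were dosed orally, then 30 min later given three 0.2 ml tail-vein injections of 200 mM ¹⁵N₂-glutamine, 15 min apart. Tumors were flash frozen, extracted in cold 80% methanol, dried and redissolved in 50% acetonitrile. Analysis was by C18 ion-pair (tributylamine) LC-Q-TOF MS with natural-abundance correction.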

[11] = swine, cited from earlier work
[12] = Plasma stability of JHU395, 60 min at 37°C; assay type: in vitro ADME; conditions: one hour incubation, plasma of multiple species including humans
[13] = Modified Irwin assay; assay type: in vivo, mouse; conditions: days 0, 8, 15; for modified Irwin battery, autonomic and somatomotor function: B6 flank MPNST mice, oxotremorine 0.5 mg/kg s.c. once
Summary of the method: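 B6 flank MPNST mice on the 14-day efficacy dosing regimen or vehicle were scored blind on a modified Irwin autonomic/somatomotor battery on days 0, 8 and 15, including hang time (s) from an inverted wire. A separate cohort (n=5) received oxotremorine 0.5 mg/kg s.c. 30 min before testing as assay control. Scores were averaged and normalized to day-0 vehicle; grip times were compared by multiple t-tests.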

[14] = tested on: human MPNST cells (sNF96.2) in human plasma; test: Tumor cell-to-plasma partitioning; assay type: in vitro ADME
Summary of the method: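 sNF96.2 cells were washed twice in PBS and resuspended in human plasma at 7.5 million cells/mL. Test compound was spiked at 20 µM and incubated 1 h at 37°C, then spun at 1000 × g for 5 min at 4°C. Plasma and PBS-washed cell pellets were stored at -80°C, and intact prodrug and released glutamine antagonist were measured by LC-MS/MS as percent of total. Mean ± S.E.M.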

[15] = tested on: de novo purine biosynthesis (FGAR); test: Quantitative FGAR analysis in tumors; assay type: in vivo, mouse; conditions: JHU395 1.2 mg/kg p.o.
Summary of the method: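 B6 flank MPNST mice (n=8/group) were given vehicle or 1.2 mg/kg/dose p.o. for five days. Tumors were snap frozen, homogenized in methanol with 10 µM deuterated N-acetylaspartic acid internal standard (5 µL/mg) and centrifuged at 16,000 × g for 5 min. Supernatants were run by UHPLC–orbitrap full-MS negative mode against an FGAR standard curve in untreated tumor ([…]). Group means were compared by t-test.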

[16] = tested on: glutamine utilization; test: Quantitative glutamine analysis in tumor and plasma; assay type: in vivo, mouse
[17] = swine and human plasma, at 1 hour; cited from earlier work
[18] = GI, hepatic and brain toxicity assessment during 14 days oral dosing; assay type: in vivo, mouse
Summary of the method: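 Flank MPNST mice were dosed orally for 14 days on the efficacy regimen against vehicle (n=9) and weighed thrice weekly as percent change from start. In a subset (n=3–4/condition), jejunum was fixed overnight in 10% neutral buffered formalin, paraffin-embedded, sectioned at ~5 µm and H&E-stained. A veterinary pathologist examined the sections for apoptotic figures and crypt architecture.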

[19] = Dose tolerance in non-tumored NPcis mice; assay type: in vivo, mouse; conditions: 1.2 mg/kg p.o. × 5 days then 0.5 mg/kg p.o. daily, over thirty days
[20] = JHU395 pharmacokinetic analysis; assay type: in vivo, mouse
[21] = tested on: immortalized Schwann cells (ipn02.32λ); test: Glutamine titration, alamar blue growth; assay type: cell-based; conditions: Homo sapiens, 72 h, read-out: EC50 of glutamine to rescue growth
[22] = tested on: human MPNST cells (sNF96.2); test: Glutamine titration, alamar blue growth; assay type: cell-based; conditions: SNF96.2, 72 h, read-out: EC50 of glutamine to rescue growth
Summary of the method: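 sNF96.2 cells were plated at 1500–2000 cells/well in standard medium. The next day the medium was replaced with glutamine-free medium made with dialyzed FBS, and fixed glutamine concentrations were added across the plate. After 72 h, growth was read by alamar blue fluorescence at 590 nm as percent growth (± S.D.).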

[23] = 20 μM JHU395, one hour, sNF96.2 cells in human plasma
[24] = B6 mice, thirty minutes after JHU395 1.2 mg/kg oral
[25] = flank tumored mice, JHU395 1.2 mg/kg oral

## Sc1ncnc2nc[nH]c12 [6-MP, 6-mercaptopurine]
[1]
  disease stabilization: approximately 25%

## O=C(Cc1cccc(OC(F)(F)F)c1)Nc1ccc(CCCCc2nnc(NC(=O)Cc3ccccn3)s2)nn1 [CB-839]
[2]
  MPNST xenograft growth: partially decreased

## [N-]=[N+]=CC(=O)CC[C@H](N)C(=O)O [DON, 6-diazo-5-oxo-L-norleucine, reference compound]
[3]
  concentration inhibiting the enzyme that converts FGAR to FGAM: low micromolar levels
[4]
  IC50: 9.8 µM
[5]; Homo sapiens, 72 h
  IC50: 2.4 µM
[6]
  effect on growth of immortalized Schwann cells: minimally affected
[7]; pH 7
  Papp at 5 h, 20 μM: 0.0095 ×10⁻⁶ cm/s
[8]
  weight loss: ~20%

## CC(C)OC(=O)[C@H](CCC(=O)C=[N+]=[N-])NC(=O)OC(OC(=O)C(C)(C)C)c1ccccc1 (some centres unmarked) [JHU395]
[9]
  tumor volume at end of treatment: 1045 mm^3
[10]
  ^15N2-glutamine isotopologue enrichment in IMP, AMP, GMP versus vehicle: significantly lower enrichment
[11]; DON or JHU395-derived DON
  DON brain-to-plasma ratio: 1.38
[11]; equimolar dose of DON or JHU395
  DON exposure in plasma AUC0→t: 5.7 µM·h
[11]
  enhancement of DON brain-to-plasma ratio (JHU395 vs DON): 9.3
[12]
  JHU395 remaining intact in plasma: Over 80%
[13]
  modified Irwin battery, autonomic and somatomotor function: performed similarly
  grip time from an inverted wire: unaffected
[14]; [23]
  share of total DON measured in cells: 92%
  share of total DON measured in plasma: 8%
[14]; after one hour
  intact JHU395 in MPNST cells: minimal
  intact JHU395 in plasma: detected
[15]
  fold increase of tumor FGAR versus vehicle: 75 fold
[15]; vehicle 3.4 nmol/g, p≤0.01
  tumor FGAR: 254.4 nmol/g
[5]; sNF02.2, 72 hours drug treatment
  IC50: 1.5 µM
[16]; flank MPNST mice, vehicle 475 nmol/ml, p≤0.0001
  plasma glutamine: 729 nmol/mL
[16]; flank MPNST mice, vehicle 1293 nmol/g, p≤0.001
  tumor glutamine: 2096 nmol/g
[16]; non-tumored mice, versus vehicle
  increase in plasma glutamine: 25%
[16]; non-tumored mice, vehicle 830 nmol/ml, p≤0.01
  plasma glutamine: 1036 nmol/mL
[17]
  prodrug remaining intact in plasma: 83–88%
[18]; flank MPNST mice, 14 days oral dosing
  change from starting weight: ≤ 10%
[18]; subset of animals, after 14 days oral dosing
  jejunal histology versus vehicle: No differences
[18]; subset of brains, after 14 days oral dosing
  brain histology postmortem: no gross changes nor cortical vacuolization
[19]
  tolerability of dosing regimen: well-tolerated
[6]
  effect on growth of immortalized Schwann cells: minimally affected
[7]; 20 μM, pH 7.0, 5 h, room temperature
  apparent permeability Papp: 5.707 ×10⁻⁶ cm/s
[20]; [24]
  DON in jejunum: 0.18 nmol/g
  DON in plasma: 0.91 nmol/mL
  small intestine-to-plasma DON ratio: 0.20
[20]; [25]
  DON plasma AUC: 0.977 µM·h
  DON tumor AUC: 2.496 nmol·h/g
  DON tumor Cmax: 1.8 nmol/g
[20]; mice, full time-dependent pharmacokinetic analysis
  accumulation of DON in GI tissue versus plasma: no accumulation

## NC(=O)CC[C@H](N)C(=O)O [glutamine]
[21]
  EC50: 64.5 µM
[22]
  EC50: 209 µM

## O=C1CCCN1CC#CCN1CCCC1 [oxotremorine, reference compound]
[13]
  modified Irwin battery, autonomic and somatomotor function: induced significant adverse effects
